The subject of assay [1] is HepG2. Nature of the assay: Induction of apoptosis in human HepG2 cells assessed as PARP cleavage at 5 and 10 uM by immunoblotting method. The assay is classed as functional, cell-based. The procedure, abridged:
(§1)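 A549 or HepG2 cells were treated with compound for 24 h, with or without subsequent TNFα (20 ng/mL) for 30 min. Lysates were immunoblotted for PARP cleavage as the apoptosis marker. One of three to five similar experiments shown.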
For orientation: A western blot detects proteins with antibodies after separation by electrophoresis.

Assay [2] concerns the target T1, Retinoic acid receptor RXR-alpha (Homo sapiens) (UniProt P19793).
T1 sequence (whole entry): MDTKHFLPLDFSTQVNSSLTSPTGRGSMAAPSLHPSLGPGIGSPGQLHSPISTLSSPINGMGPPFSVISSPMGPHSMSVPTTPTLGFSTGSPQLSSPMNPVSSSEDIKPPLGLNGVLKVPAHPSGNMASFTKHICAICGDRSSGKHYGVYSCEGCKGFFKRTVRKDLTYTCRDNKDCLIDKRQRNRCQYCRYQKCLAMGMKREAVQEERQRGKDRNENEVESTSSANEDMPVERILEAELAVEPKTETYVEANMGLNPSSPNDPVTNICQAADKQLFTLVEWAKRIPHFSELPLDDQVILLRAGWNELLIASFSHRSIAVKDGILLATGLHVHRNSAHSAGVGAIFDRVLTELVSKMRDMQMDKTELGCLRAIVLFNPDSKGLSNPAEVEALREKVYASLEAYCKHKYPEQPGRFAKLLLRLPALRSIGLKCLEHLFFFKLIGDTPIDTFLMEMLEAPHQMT
Nature of the assay: Antagonist activity against RXRalpha in human HepG2 cells assessed as inhibition of AKT phosphorylation at 5 and 10 uM after 24 hrs by Western blotting method. The assay is classed as cell-based. The procedure, abridged:
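A549 or HepG2 cells were exposed to compound for 24 h, then with or without TNFα (20 ng/mL) for 30 min more. Lysates were immunoblotted for AKT activation. One of three to five similar experiments shown.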

For assay [3], the target named is T1, Retinoic acid receptor RXR-alpha (Homo sapiens). Nature of the assay: Antagonist activity against Myc-tagged RXRalpha ligand binding domain (unknown origin) expressed in human MCF7 cells assessed as inhibition of 9-cis-RA-induced receptor transactivation at 10 uM after 18 hrs by luciferase reporter gene based mammalian one-hybrid assay. The assay is classed as cell-based. The procedure, abridged: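 MCF-7 cells co-transfected with pG5-Luc reporter and pBind-RXRα-LBD. […] Read-out was dual-luciferase, with firefly normalized to Renilla for transfection efficiency. Single-concentration tests used 10 μM. Mean ± SD.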
On the technique in general: In a reporter assay the amount or activity of a reporter protein is the signal.

Assay [4] has the same target. As to the kind of experiment: Antagonist activity against RXRalpha in TNFalpha-stimulated human A549 cells assessed as inhibition of AKT phosphorylation at 5 and 10 uM pre-treated for 24 hrs before TNFalpha addition in presence of RXRalpha siRNA by Western blotting method. The assay is classed as cell-based. The procedure, abridged:
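A549 cells were transfected with RXRα siRNA or control siRNA for 48 h. They were then treated with compound for 24 h, followed by TNFα (20 ng/mL) for 30 min. Lysates were analyzed by Western blot for AKT activation and PARP cleavage.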

For assay [5], the system named is HepG2. Nature of the assay: Induction of apoptosis in TNFalpha-stimulated human HepG2 cells assessed as PARP cleavage at 5 and 10 uM pre-treated for 24 hrs before TNFalpha addition by immunoblotting method. The assay is classed as functional, cell-based. Put shortly: as §1
For assay [6], the target named is T2, Peroxisome proliferator-activated receptor gamma (Homo sapiens) (UniProt P37231).
T2 sequence (whole entry): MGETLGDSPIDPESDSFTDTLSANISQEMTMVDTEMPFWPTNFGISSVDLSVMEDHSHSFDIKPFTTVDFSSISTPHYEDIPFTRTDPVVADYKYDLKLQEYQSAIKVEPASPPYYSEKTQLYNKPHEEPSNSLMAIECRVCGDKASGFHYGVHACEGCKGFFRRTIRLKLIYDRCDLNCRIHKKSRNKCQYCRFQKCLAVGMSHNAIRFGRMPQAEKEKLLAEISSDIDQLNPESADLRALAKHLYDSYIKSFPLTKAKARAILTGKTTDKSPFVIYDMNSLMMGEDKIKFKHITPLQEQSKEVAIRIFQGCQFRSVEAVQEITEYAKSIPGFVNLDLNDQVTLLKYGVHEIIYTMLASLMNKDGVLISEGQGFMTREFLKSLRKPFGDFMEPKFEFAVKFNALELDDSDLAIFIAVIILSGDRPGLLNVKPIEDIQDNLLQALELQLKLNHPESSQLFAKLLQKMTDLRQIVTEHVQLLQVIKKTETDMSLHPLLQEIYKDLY
As to the kind of experiment: Antagonist activity against PPARgamma ligand binding domain (unknown origin) expressed in human MCF7 cells assessed as inhibition of ROS-induced receptor transactivation at 10 uM after 18 hrs by luciferase reporter gene based mammalian one-hybrid assay. The assay is classed as cell-based.

Assay [7] addresses T3, Estrogen receptor (Homo sapiens) (UniProt P03372).
T3 sequence (whole entry): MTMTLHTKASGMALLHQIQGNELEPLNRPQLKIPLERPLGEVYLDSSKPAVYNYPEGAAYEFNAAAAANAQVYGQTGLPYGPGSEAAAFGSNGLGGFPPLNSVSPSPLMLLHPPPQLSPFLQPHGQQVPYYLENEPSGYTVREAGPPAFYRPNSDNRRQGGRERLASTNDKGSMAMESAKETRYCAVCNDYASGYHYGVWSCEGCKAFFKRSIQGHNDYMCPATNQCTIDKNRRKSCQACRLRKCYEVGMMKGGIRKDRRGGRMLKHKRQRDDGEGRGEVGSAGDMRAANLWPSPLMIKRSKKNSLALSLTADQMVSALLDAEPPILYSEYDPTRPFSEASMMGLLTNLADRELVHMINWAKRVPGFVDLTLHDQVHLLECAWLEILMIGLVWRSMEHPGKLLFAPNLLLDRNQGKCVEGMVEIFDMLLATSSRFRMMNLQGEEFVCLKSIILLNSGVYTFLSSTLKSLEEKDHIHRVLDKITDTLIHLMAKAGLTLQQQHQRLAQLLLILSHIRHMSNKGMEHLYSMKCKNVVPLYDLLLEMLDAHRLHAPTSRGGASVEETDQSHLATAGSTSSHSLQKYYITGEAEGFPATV
As to the kind of experiment: Antagonist activity against estrogen receptor ligand binding domain (unknown origin) expressed in human MCF7 cells assessed as inhibition of propyl pyrazole-induced receptor transactivation at 10 uM after 18 hrs by luciferase reporter gene based mammalian one-hybrid assay. Format: cell-based. Put shortly:
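MCF-7 cells co-transfected with pG5-Luc and the pBind-LBD fusion: Nur77, RARγ or ER. Agonists were all-trans-RA 10⁻⁷ M for RARγ and Nur77, and propyl pyrazole triol 10 μM for ER. Compound at 10 μM for 18 h. Dual-luciferase read-out normalized to Renilla. Mean ± SD.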

Each structure is given as a SMILES string. The source made the active and inactive calls. The calls are words filed in the database; no cut-off is given here.

As to `Cc1cc(=O)oc2c(/C=N/NC(=O)CSc3nc4ccccc4s3)c(O)ccc12`, the result in the assay with HepG2 [1] and in the assay with HepG2 [5] was Active. In assay [2], the inhibition entry is “Dose-dependent effect”. Besides, the inhibition result in assay [3] and in assay [6] was “Active” each time. Also, the inhibition result in assay [4] and in assay [7] was “inactive” in each case.

These data come from ChEMBL document CHEMBL3352174, “Identification of a New RXRα Antagonist Targeting the Coregulator-Binding Site” (ACS Med Chem Lett, 2014).
